High-throughput results as filed in PubChem BioAssay.
Shown are actives, neighbours in structure and some others; about 3.1% of the full set was active somewhere.
CSC inhib: cancer stem cell inhibition; cancer stem cell-like cells viability, luminescence; inhibition, % at 7.5 µM; 300,000 compounds, 1.1% hits; in the data active = inhibition above about 75%; inconclusive = no clear call, values can overlap the other calls; tested in HMLE shEcad cells
PolyA inhibitor: yeast polyadenylation inhibition | S. cerevisiae SKY197-pL101 polyadenylation reporter, beta-gal luminescence; efflux-impaired pdr1/pdr3 knockout yeast; score 100 = 6 SD above DMSO | activity score, % at 12 µM | 300,000 compounds, 0.02% hits;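 active = lowest replicate activity score at least 50, where 100 means six control SD above control mean; inconclusive = lowest score under 50 but half or more replicates reach 50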;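 note: yeast exposed to compound for 9 h at 30 °C; higher score means more reporter readthrough which indicates perturbed polyadenylation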
Beta cell apopt: blocks beta cell apoptosis; AID 435005; 300,000 compounds, 0.8% hits; INS-1E cytokine-induced death, ATP luminescence, 48 h; percent of positive-control rescue, neutral wells zero; protection from apoptosis, % (concentration not given with the values);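 active = Every replicate reaches about 75%, or at least half do and their mean reaches it too, limit read from the data; inconclusive = At least half of replicates reach the limit but their mean does not; inactive = Under half of replicates reach the limit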;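 note: higher means more ATP so stronger rescue from cytokine killing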
HIF activator: HIF pathway transcriptional activation; U2OS HRE-luciferase reporter, luminescence; normalized: DMSO 0%, desferrioxamine 100%; activation, % at 7.5 µM (by protocol); 300,000 compounds, 0.32% hits; AID 1910;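 active = mean activation of at least 10% of the iron chelator positive control signal, with at least half of replicates also reaching 10%; inconclusive = mean and replicate majority disagree about reaching 10%; inactive = mean and most replicates under 10%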
T cruzi inh: blocks replication of Trypanosoma cruzi. inhibition, % (no concentration beside the values). T. cruzi beta-gal in NIH3T3, luminescence, 90 h. AID 1885. 300,000 compounds, 1.4% hits;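 active = mean inhibition across valid replicates above about 55%, limit read from the data; inconclusive = mean below that limit but half or more replicates reach it; inactive = mean below it, under half of replicates reach it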;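 note: signal also drops with host cell toxicity which is not excluded here; higher percent means less beta-gal luminescence so fewer parasites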
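System: NIH/3T3 fibroblasts plus reporter T. cruzi. Medium: DMEM plus 2% FBS. Probe or stimulus: 5000 reporter trypomastigotes per well. Compound: single 50 nL compound addition per well in DMSO. Incubation: co-culture of at least 90 h after 3 h attachment. Detection: GalScreen β-gal luminescence, detergent lysis, 60 min. Evaluation: parasite load inhibition, %.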
Calb FLC: affects C. albicans growth with fluconazole; C. albicans CaCi-2 (fluconazole-resistant clinical isolate) + fluconazole, Alamar Blue growth, 48 h; growth inhibition, % (no concentration beside the values); 300,000 compounds, 0.57% hits; AID 1979;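 active = growth inhibition above about 58% in most replicates, limit read from the data, passing the limit was not always enough; inconclusive = exactly half the replicates above a set limit; inactive = most replicates below a set limit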;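 note: all wells also contain fluconazole at 8 µg/ml as a sub-toxic cotreatment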
Large screens that a line does not name were inactive.

Oc1ccc(Br)cc1/C=N/NC(=S)NCCc1ccccc1	CSC inhib 105
CCCCCSc1nc(O)cc(=O)[nH]1	none (no result: Beta cell apopt, HIF activator, T cruzi inh)
CNC[C@H](CC1CCCCC1)NC[C@H](CO)NCC1(c2ccccc2)CC1	none
C/C(=N\NC(N)=S)c1cc(-c2ccccc2)c(-c2ccccc2)s1	CSC inhib 99 (no result: Beta cell apopt)
C[C@@H](CSc1ccc(Br)cc1)CN1CC[C@H](C(C)(C)C)CCC1=O	CSC inhib 123.3 (no result: PolyA inhibitor, HIF activator, T cruzi inh, Calb FLC)
CNC(=O)c1ccc2c(c1)nnn2C	Calb FLC 106
COC(=O)C1=C(C)NC(=S)NC1c1ccc(-c2cc(Cl)ccc2Cl)o1 (stereo unspecified)	none
COc1ccc(OCCOCCN2CCc3ccccc3C2)cc1	T cruzi inh 58
CC(=O)n1c2c(c3ccccc31)OC(N)=C(C#N)C2c1cccc(Cl)c1Cl (stereo unspecified)	CSC inhib 76.1
Cc1cc(-c2onc3ccc(Cl)cc23)ccc1O	none
CC(=O)c1ccc(-c2ccc(C(=O)NC3CCCCCC3)o2)cc1	none
Cc1onc(-c2ccccc2)c1C(=O)N=C(N)c1ccc(C(F)(F)F)cc1	none
O=C(NC(=S)NCc1cccnc1)c1ccc([N+](=O)[O-])cc1	none
COc1ccc(Cl)cc1Nc1nnc(-c2ccncc2)s1	none (no result: CSC inhib, Beta cell apopt)
CCOC(=O)c1c(S(=O)(=O)N2c3ccccc3CC2C)c(C)n(C)c1C (stereo unspecified)	none (no result: Beta cell apopt)
COCCCNc1oc(/C=C/c2ccccc2)nc1C#N	none
O=C(c1cc(-c2ccncc2)nc2ccc(Cl)cc12)N1CCN(Cc2ccc3c(c2)OCO3)CC1	T cruzi inh 71.7
CCc1nnc(NC(=O)CN2CCN(c3nc(-c4ccccc4)cs3)CC2)s1	Calb FLC 89.8
Cc1cccc(C(=O)NC(C(=O)Nc2nc(-c3ccccn3)cs2)C(C)C)c1 (stereo unspecified)	T cruzi inh 82
CC(C)C(NC(=O)C12CC3CC(CC(C3)C1)C2)C(=O)N/N=C/C1=C(N2CCOCC2)C(=C\c2cccc([N+](=O)[O-])c2)/CC1 (stereo unspecified)	T cruzi inh 56 (no result: CSC inhib)
COc1ccc(C)cc1Nc1n[n+](-c2ccccc2)c(-c2ccc(N(C)C)cc2)s1	Beta cell apopt 98.7, Calb FLC 104.9
CCC(C)(C)n1nnnc1C(c1cc2ccc(OC)cc2[nH]c1=O)N1CCc2ccccc2C1 (stereo unspecified)	T cruzi inh 55
CC1(c2ccc(OC(F)F)cc2)NC(=O)N(/N=C/c2c(O)ccc3ccccc23)C1=O (stereo unspecified)	none (no result: Beta cell apopt)
O=C(Nc1ccccc1O)c1ccc(NS(=O)(=O)c2cccc3cccnc23)cc1	CSC inhib inconclusive, HIF activator 127
COc1ccc(CCNC(=O)COC(=O)C2CC2)cc1OC	none (no result: PolyA inhibitor, HIF activator, T cruzi inh, Calb FLC)
O=S1(=O)CCOCCCN1Cc1ccccc1Br	none
O=C(Nc1ccc2nc3n(c(=O)c2c1)CCCCC3)c1c(F)ccc([N+](=O)[O-])c1F	CSC inhib 116, Beta cell apopt 105
COCCNC(=O)C(NC(=O)C1CCC(C)CC1)C(C)C (stereo unspecified)	none (no result: CSC inhib)
COc1ccc(CN2CCN(Cc3c[nH]c4ccccc34)CC2)cc1	none (no result: Calb FLC)
CC(=O)NCCC(=O)Nc1nc(-c2ccc3ccccc3c2)cs1	T cruzi inh 60 (no result: CSC inhib, Beta cell apopt)
CCN(CC)CCCNC(=S)N1CCN(c2nc(-c3ccccc3)cs2)CC1	CSC inhib 78.5 (no result: Beta cell apopt)
CCOC(=O)C(=CNc1ccc(NC2=NCC(C)S2)cc1)C(=O)OCC (stereo unspecified)	HIF activator 17
COCc1cc(CN2CCCC2)c(O)c2ncccc12	T cruzi inh 64
Cc1ccc(-n2nc(C)c3c(C)c(CCC(=O)Nc4ccc(CN5CCCC5)cc4)c(C)nc32)cc1	CSC inhib inconclusive, T cruzi inh 72
O=C1NC2(CCC3(CC2)OCCO3)NN1c1ccccc1	Calb FLC 120
Cc1cc(NC(=O)COc2cccc([N+](=O)[O-])c2)no1	none
Cc1ccc(C)c(N2CCN(C(=O)CCC(=O)N3CCOc4ccc(Cl)cc43)CC2)c1	T cruzi inh 55
COc1cc(-c2noc(C)c2C#Cc2ccc(N)cc2)cc(OC)c1OC	CSC inhib 108
COc1ccc(C(C(=O)NC2CCCC2)N(C(=O)c2snc(C(N)=O)c2N)c2cccc(O)c2)cc1 (stereo unspecified)	none
COc1c2c(c(C)c3c1C(=O)OC3)O[C@@]1(C)CC[C@@]3(O)C(C)(C)OC(=O)CC[C@]3(C)[C@H]1C2	none
Clc1ccc(OCCCNCc2ccccc2)c2ccccc12	CSC inhib 110
Cn1cnc(S(=O)(=O)N2CCN(c3cccc(C(F)(F)F)c3)CC2)c1	none (no result: CSC inhib)
O=C(c1ccc(-c2ccccc2)cc1)C1CCCN(C(=O)c2ccncc2)C1 (stereo unspecified)	none (no result: Beta cell apopt)
COc1ccc(/C=C/C(=O)C(C(N)=O)=C2SCCS2)cc1	none
Cc1c(C(=O)NC(=S)Nc2ccc(N3CCOCC3)cc2)cccc1[N+](=O)[O-]	none
CCN1CCN(c2ccc(S(=O)(=O)N3CCOCC3)cc2NC(=O)c2ccc(Cl)s2)CC1	T cruzi inh 68.9
Cc1sc2ncnc(NCC3COc4ccccc4O3)c2c1C (stereo unspecified)	Beta cell apopt 130.4
Cc1onc(-c2ccc(Cl)cc2Cl)c1-c1csc(COc2ccccc2)n1	none (no result: Beta cell apopt, HIF activator, T cruzi inh)
Cc1cccc(Nc2nc(N3CCCCC3)nc(N3CCCCC3)n2)c1	none
O=C(Nc1ccc(F)cc1)c1nc(S(=O)(=O)Cc2ccccc2)ncc1Cl	CSC inhib 107.9
Cc1[nH]c2ccccc2c1CCN(Cc1cccnc1)C(=S)Nc1ccc(F)cc1	none
O=C(COc1ccc([N+](=O)[O-])cc1)NNC(=S)NC(=O)c1ccc(Br)cc1	Calb FLC 95
COc1ccccc1NCC(=O)N/N=C/c1c(O)ccc2ccccc12	Beta cell apopt 76.7
Nc1nc2ccccc2n1/N=C/c1ccc([N+](=O)[O-])s1	Beta cell apopt 107.6, Calb FLC inconclusive
O=C(Nc1nccs1)c1sc2ccccc2c1Cl	none
CCCNC(=O)c1onc(CSc2ccc(Cl)cc2)c1C(=O)NC(C)C	none
CC1CN(C(=S)Nc2cccc([N+](=O)[O-])c2)CC(C)O1 (stereo unspecified)	Calb FLC 121.0 (no result: PolyA inhibitor, HIF activator, T cruzi inh)
O=C(NCCNC(=O)c1cc(OCC(F)(F)F)ccc1OCC(F)(F)F)Nc1cccc(C(F)(F)F)c1	none
CCCOc1ccc2c(c1)C(=NN=C(N)N)c1cc(OCCC)ccc1-2	CSC inhib 111.6
O=[N+]([O-])c1cccc2ccc(/C=C/c3ccc(C(F)(F)F)cc3)nc12	CSC inhib 78
O=C(Nc1nccs1)c1cc(-c2ccccn2)nc2c(Cl)cccc12	none
CCCCCCSc1ccc(-c2nc3ccc(C)cn3c2NCc2ccccc2)cc1	none (no result: Beta cell apopt)
